Tests used:
Rattus norvegicus [1] = species on record: Rattus norvegicus; experiment: Tissue biodistribution into estrogen-primed immature female rat muscle at 1 hr time interval; assay type: ADME, organism-based; conditions: in vivo
Procedure, shortened: (§1)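 Immature female Sprague-Dawley rats (25 days old, ≈50 g, five per time point) primed with estradiol, 5 μg sc daily for 2 days in 50% ethanol/sunflower seed oil, used 24 h after the last injection. The 18F-labeled ligand was given iv by tail vein in 10% ethanol/saline. Decapitated at 1 or 3 h; blood and organs weighed and gamma-counted. Reported as %ID/g ± SD, n = 5.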

Rattus norvegicus [2] = species on record: Rattus norvegicus; experiment: Tissue biodistribution into estrogen-primed immature female rat uterus at 1 hr blocked time interval; assay type: ADME, organism-based; conditions: in vivo; procedure, shortened: as §1
Rattus norvegicus [3] = species on record: Rattus norvegicus; experiment: Tissue biodistribution into estrogen-primed immature female rat blood at 3 hr time interval; assay type: ADME, organism-based; conditions: in vivo; procedure, shortened: as §1
Rattus norvegicus [4] = species on record: Rattus norvegicus; experiment: Tissue biodistribution into estrogen-primed immature female rat kidney at 1 hr blocked time interval; assay type: ADME, organism-based; conditions: in vivo; procedure, shortened: as §1
Rattus norvegicus [5] = species on record: Rattus norvegicus; experiment: Tissue biodistribution into estrogen-primed immature female rat kidney at 3 hr time interval; assay type: ADME, organism-based; conditions: in vivo; procedure, shortened: as §1
Rattus norvegicus [6] = species on record: Rattus norvegicus; experiment: Tissue biodistribution into estrogen-primed immature female rat fat at 1 hr low time interval; assay type: ADME, organism-based, Adipose tissue; conditions: in vivo; procedure, shortened: as §1
Rattus norvegicus [7] = species on record: Rattus norvegicus; experiment: Tissue biodistribution into estrogen-primed immature female rat liver at 1 hr low time interval; assay type: ADME, organism-based; conditions: in vivo; procedure, shortened: as §1
Rattus norvegicus [8] = species on record: Rattus norvegicus; experiment: Tissue biodistribution into estrogen-primed immature female rat uterus/muscle at 1 hr low time interval; assay type: ADME, organism-based; conditions: in vivo; procedure, shortened: as §1
Rattus norvegicus [9] = species on record: Rattus norvegicus; experiment: Tissue biodistribution into estrogen-primed immature female rat fat at 3 hr time interval; assay type: ADME, organism-based, Adipose tissue; conditions: in vivo; procedure, shortened: as §1
Rattus norvegicus [10] = species on record: Rattus norvegicus; experiment: Tissue biodistribution into estrogen-primed immature female rat lung at 1 hr time interval; assay type: ADME, organism-based; conditions: in vivo; procedure, shortened: as §1
Rattus norvegicus [11] = species on record: Rattus norvegicus; experiment: Tissue biodistribution into estrogen-primed immature female rat muscle at 3 hr time interval; assay type: ADME, organism-based; conditions: in vivo; procedure, shortened: as §1
Rattus norvegicus [12] = species on record: Rattus norvegicus; experiment: Tissue biodistribution into estrogen-primed immature female rat uterus/blood at 1 hr time interval; assay type: ADME, organism-based; conditions: in vivo; procedure, shortened: as §1
Rattus norvegicus [13] = species on record: Rattus norvegicus; experiment: Tissue biodistribution into estrogen-primed immature female rat fat at 1 hr blocked time interval; assay type: ADME, organism-based, Adipose tissue; conditions: in vivo; procedure, shortened: as §1
[14] = target: T1, Progesterone receptor (Homo sapiens) (UniProt P06401); experiment: Nonspecific binding affinity against progesterone receptor was estimated relative to compound R5020
T1 sequence (whole entry): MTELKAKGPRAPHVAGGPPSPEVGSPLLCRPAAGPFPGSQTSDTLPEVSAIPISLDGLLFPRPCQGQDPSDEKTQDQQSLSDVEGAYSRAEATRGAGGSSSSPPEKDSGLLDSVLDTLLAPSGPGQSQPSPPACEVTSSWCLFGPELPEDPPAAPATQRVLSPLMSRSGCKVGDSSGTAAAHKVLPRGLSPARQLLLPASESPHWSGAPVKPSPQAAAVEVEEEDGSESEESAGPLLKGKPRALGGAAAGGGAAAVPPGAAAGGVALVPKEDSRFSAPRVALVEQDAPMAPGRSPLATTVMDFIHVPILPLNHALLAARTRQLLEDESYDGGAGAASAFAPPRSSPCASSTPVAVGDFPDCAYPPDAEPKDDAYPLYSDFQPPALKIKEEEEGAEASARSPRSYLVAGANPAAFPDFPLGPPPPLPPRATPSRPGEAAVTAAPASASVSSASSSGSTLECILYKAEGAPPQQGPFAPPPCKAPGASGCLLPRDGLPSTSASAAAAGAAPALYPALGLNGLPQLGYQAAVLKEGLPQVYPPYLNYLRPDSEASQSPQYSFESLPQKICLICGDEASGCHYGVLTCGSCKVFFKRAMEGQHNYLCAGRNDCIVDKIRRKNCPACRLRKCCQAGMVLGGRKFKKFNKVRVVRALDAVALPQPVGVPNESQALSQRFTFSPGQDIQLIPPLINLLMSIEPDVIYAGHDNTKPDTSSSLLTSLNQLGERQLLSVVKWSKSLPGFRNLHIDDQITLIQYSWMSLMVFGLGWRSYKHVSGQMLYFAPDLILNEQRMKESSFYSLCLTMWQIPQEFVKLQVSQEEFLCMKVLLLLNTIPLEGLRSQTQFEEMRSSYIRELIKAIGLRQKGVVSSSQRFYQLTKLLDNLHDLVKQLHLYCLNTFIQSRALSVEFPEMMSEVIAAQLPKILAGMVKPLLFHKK

Rattus norvegicus [15] = species on record: Rattus norvegicus; experiment: Tissue biodistribution into estrogen-primed immature female rat uterus/muscle at 1 hr blocked time interval; assay type: ADME, organism-based; conditions: in vivo; procedure, shortened: as §1
Rattus norvegicus [16] = species on record: Rattus norvegicus; experiment: Tissue biodistribution into estrogen-primed immature female rat ovaries at 1 hr low time interval; assay type: ADME, organism-based, Female gonad; conditions: in vivo; procedure, shortened: as §1
[17] = target: T1, Progesterone receptor (Homo sapiens); experiment: Relative binding affinity against progesterone receptor at 0 degree Celsius determined in a competitive radiometric binding assay (R5020=100%).
Procedure, shortened: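 Competitive radiometric binding at 0 °C against tritium-labeled R5020 as the standard (RBA = 100). Values are the average of two experiments.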

Rattus norvegicus [18] = species on record: Rattus norvegicus; experiment: Tissue biodistribution into estrogen-primed immature female rat liver at 1 hr blocked time interval; assay type: ADME, organism-based; conditions: in vivo; procedure, shortened: as §1
Rattus norvegicus [19] = species on record: Rattus norvegicus; experiment: Tissue biodistribution into estrogen-primed immature female rat fat at 1 hr time interval; assay type: ADME, organism-based, Adipose tissue; conditions: in vivo; procedure, shortened: as §1
Rattus norvegicus [20] = species on record: Rattus norvegicus; experiment: Tissue biodistribution into estrogen-primed immature female rat ovaries at 1 hr time interval; assay type: ADME, organism-based, Female gonad; conditions: in vivo; procedure, shortened: as §1
Rattus norvegicus [21] = species on record: Rattus norvegicus; experiment: Tissue biodistribution into estrogen-primed immature female rat ovaries at 1 hr blocked time interval; assay type: ADME, organism-based; conditions: in vivo; procedure, shortened: as §1
Rattus norvegicus [22] = species on record: Rattus norvegicus; experiment: Tissue biodistribution into estrogen-primed immature female rat ovaries at 3 hr time interval; assay type: ADME, organism-based, Female gonad; conditions: in vivo; procedure, shortened: as §1
Rattus norvegicus [23] = species on record: Rattus norvegicus; experiment: Tissue biodistribution into estrogen-primed immature female rat muscle at 1 hr blocked time interval; assay type: ADME, organism-based; conditions: in vivo; procedure, shortened: as §1
Rattus norvegicus [24] = species on record: Rattus norvegicus; experiment: Tissue biodistribution into estrogen-primed immature female rat blood at 1 hr low time interval; assay type: ADME, organism-based; conditions: in vivo; procedure, shortened: as §1
Rattus norvegicus [25] = species on record: Rattus norvegicus; experiment: Tissue biodistribution into estrogen-primed immature female rat kidney at 1 hr time interval; assay type: ADME, organism-based; conditions: in vivo; procedure, shortened: as §1
Rattus norvegicus [26] = species on record: Rattus norvegicus; experiment: Tissue biodistribution into estrogen-primed immature female rat uterus at 1 hr time interval; assay type: ADME, organism-based; conditions: in vivo; procedure, shortened: as §1

CC1(c2ccco2)O[C@@H]2CC3C4CCC5=CC(=O)CC[C@@H]5C4CC[C@]3(C)[C@]2(C(=O)CF)O1 (stereo partly specified)
Injected dose/g (Rattus norvegicus [1]): 0.64% | Injected dose/g (Rattus norvegicus [2]): 1.43% | Injected dose/g (Rattus norvegicus [3]): 0.14% | Injected dose/g (Rattus norvegicus [4]): 1.84% | Injected dose/g (Rattus norvegicus [5]): 0.76% | Injected dose/g (Rattus norvegicus [6]): 1.86% | Injected dose/g (Rattus norvegicus [7]): 0.68% | Injected dose/g (Rattus norvegicus [8]): 12.09% | Injected dose/g (Rattus norvegicus [9]): 4.16% | Injected dose/g (Rattus norvegicus [10]): 1.92% | Injected dose/g (Rattus norvegicus [11]): 0.2% | Uterus to blood concentration ratio (Rattus norvegicus [12]): 20.09% | Injected dose/g (Rattus norvegicus [13]): 3.48% | NSB [14]: 1.09 | uterus/muscle ratio (Rattus norvegicus [15]): 2.68 | Injected dose/g (Rattus norvegicus [16]): 1.58% | RBA [17]: 173 | Injected dose/g (Rattus norvegicus [18]): 1.52% | Injected dose/g (Rattus norvegicus [19]): 2.86% | Injected dose/g (Rattus norvegicus [20]): 3.04% | Injected dose/g (Rattus norvegicus [21]): 1.52% | Injected dose/g (Rattus norvegicus [22]): 2.66% | Injected dose/g (Rattus norvegicus [23]): 0.54% | Injected dose/g (Rattus norvegicus [24]): 0.35% | Injected dose/g (Rattus norvegicus [25]): 1.59% | Injected dose/g (Rattus norvegicus [26]): 6.51%

— ChEMBL document CHEMBL1128440 (J Med Chem, 1995)
